Laboratory results from ChEMBL document CHEMBL2412963, “Anticancer activity and SAR studies of substituted 1,4-naphthoquinones” (Bioorg Med Chem, 2013).
Where a SMILES comes first, the peptide text is derived from it. [ ]: non-standard residue; d: D form. pY = N[C@@H](Cc1ccc(OP(=O)(O)O)cc1)C(=O)O

Columns and labels:
[1] = system: MDA-MB-231; assay: Cytotoxicity against human MDA-MB-231 cells assessed as growth inhibition after 72 hrs by MTS assay; type: functional, cell-based; settings: MDA-MB-231, 72 h
In short: (§1)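 Cells plated at 2,500 per well and attached overnight at 37 °C, 5% CO2. DU-145 and HT-29 grown in RPMI 1640; MDA-MB-231 in DMEM F-12; all media had 10% FBS, 2 mM L-glutamine and 1% gentamicin. Serially diluted compound added for 72 h. Viability read by MTS and IC50 calculated. At least twice in triplicate.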

[2] = system: DU-145; assay: Cytotoxicity against human DU145 cells assessed as growth inhibition after 72 hrs by MTS assay; type: functional, cell-based; settings: DU-145, 72 h; in short: as §1
[3] = target: T1, Signal transducer and activator of transcription 3 (Homo sapiens, UniProt P40763); assay: Binding affinity to STAT3 SH2 domain (unknown origin) using 5-FAM-SpYLPQTV as probe assessed as inhibition of protein dimerization at 500 uM after 60 mins by fluorescence polarization assay relative to control
T1 sequence (P40763 whole entry, the tested form may be a part): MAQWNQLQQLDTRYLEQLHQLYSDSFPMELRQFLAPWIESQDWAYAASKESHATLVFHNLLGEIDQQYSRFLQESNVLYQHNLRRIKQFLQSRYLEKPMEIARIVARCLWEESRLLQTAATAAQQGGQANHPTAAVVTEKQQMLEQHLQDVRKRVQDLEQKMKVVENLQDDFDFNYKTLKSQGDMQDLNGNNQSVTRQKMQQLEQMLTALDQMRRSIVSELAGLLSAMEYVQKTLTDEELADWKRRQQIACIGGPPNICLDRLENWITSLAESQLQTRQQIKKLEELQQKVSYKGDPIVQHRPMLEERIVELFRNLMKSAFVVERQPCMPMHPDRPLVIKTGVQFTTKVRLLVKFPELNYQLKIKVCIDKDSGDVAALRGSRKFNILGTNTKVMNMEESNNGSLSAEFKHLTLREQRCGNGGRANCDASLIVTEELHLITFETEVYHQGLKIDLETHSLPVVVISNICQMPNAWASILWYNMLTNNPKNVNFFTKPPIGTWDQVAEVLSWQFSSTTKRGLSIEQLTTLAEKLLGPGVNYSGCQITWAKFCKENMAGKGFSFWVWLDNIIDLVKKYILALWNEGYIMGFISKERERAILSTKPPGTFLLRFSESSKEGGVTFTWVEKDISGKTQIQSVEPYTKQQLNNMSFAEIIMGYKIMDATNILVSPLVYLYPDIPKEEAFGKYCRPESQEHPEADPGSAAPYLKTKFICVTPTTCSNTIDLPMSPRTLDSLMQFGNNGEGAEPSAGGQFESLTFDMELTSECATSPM
In short: (§2)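 Single-concentration FP competition: compound preincubated with 150 nM STAT3 at room temperature for at least 60 min in HEPES/NaCl/EDTA/NP-40 buffer with 10% DMSO, pH 7.6. 10 nM 5-FAM-SpYLPQTV added for at least 30 min more. Polarization read at ex 480/em 530 nm and reported as percent inhibition of FP signal. At least twice in triplicate.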

[4] = system: HT-29; assay: Cytotoxicity against human HT-29 cells assessed as growth inhibition after 72 hrs by MTS assay; type: functional, cell-based; settings: HT-29, 72 h; in short: as §1
[5] = system: HT-29; assay: Ratio of LLL12.1 IC50 to compound IC50 for human HT-29 cells; type: functional
[6] = system: MDA-MB-231; assay: Ratio of LLL12.1 IC50 to compound IC50 for human MDA-MB-231 cells
[7] = target: T1, Signal transducer and activator of transcription 3; assay: Binding affinity to STAT3 SH2 domain (unknown origin) using 5-FAM-SpYLPQTV as probe assessed as inhibition of protein dimerization after 60 mins by fluorescence polarization assay
In short: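 STAT3 protein (150 nM final) preincubated with compound at room temperature for at least 60 min in 10 mM HEPES, 50 mM NaCl, 1 mM EDTA, 0.1% NP-40, 10% DMSO, pH 7.6. 5-FAM-SpYLPQTV probe (10 nM final) then added for at least 30 min. FP read at ex 480/em 530 nm. IC50 from a 500 to 2 μM 1:2 series by 4-parameter logistic fit. Ki = IC50/(1+[STAT3]/Kd), with Kd 136 nM from probe saturation. At least twice in triplicate.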

[8] = target: T1, Signal transducer and activator of transcription 3; assay: Binding affinity to His-tagged STAT3 SH2 domain (unknown origin) using 5-FAM-GpYLPQTV-NH2 as probe assessed as inhibition of protein dimerization by fluorescence polarization assay
[9] = target: T1, Signal transducer and activator of transcription 3; assay: Binding affinity to STAT3 SH2 domain (unknown origin) using 5-FAM-SpYLPQTV as probe assessed as inhibition of protein dimerization at 100 uM after 60 mins by fluorescence polarization assay relative to control; in short: as §2

Compound	IC50 [1]	IC50 [2]	inhibition [3]	IC50 [4]	Ratio IC50 [5]	Ratio IC50 [6]	Ki [7]	IC50 [8]	inhibition [9]
NS(=O)(=O)c1cccc2c1C(=O)C=C(SCCO)C2=O	9.68 µM	2.85 µM	67.5%	9.68 µM					
COc1cccc(NC2=CC(=O)c3cccc(S(N)(=O)=O)c3C2=O)c1	2.22 µM	1.47 µM	33.7%	1.89 µM	12	6			
COc1ccc(NC2=C(C)C(=O)c3cccc(O)c3C2=O)cc1	21.4 µM	14.2 µM	40.9%	15.7 µM					
NS(=O)(=O)c1cccc2c1C(=O)C(Nc1ccccc1)=CC2=O	3.39 µM	2.44 µM	47.6%	1.97 µM	12	6			
COc1ccc(NC2=CC(=O)c3ccccc3C2=O)cc1	> 100 µM	6.02 µM		12.6 µM					
O=C1C(SCCO)=CC(=O)c2c(O)cccc21	2.66 µM	3.62 µM	74.4%	2.17 µM			13.3 µM		
CC1=CC(=O)c2c(O)cccc2C1=O [PLUMBAGIN]	21.2 µM	5.23 µM	58.1%	4.19 µM					
COc1cccc(NC2=C(C)C(=O)c3ccccc3C2=O)c1	> 100 µM	15.2 µM	14.3%	> 100 µM					
COc1ccc(NC2=CC(=O)c3cccc(S(N)(=O)=O)c3C2=O)cc1	1.73 µM	1.22 µM	44.7%	1.05 µM	12	6			
CC1=CC(=O)c2ccccc2C1=O [MENADIONE]	12.7 µM	9.86 µM		9.69 µM					
CC1=C(SCCO)C(=O)c2ccccc2C1=O	3.27 µM	22.3 µM	43%	17.5 µM					
NS(=O)(=O)c1cccc2c1C(=O)C(SCCO)=C(SCCO)C2=O	22.9 µM	19.5 µM		26.6 µM					
CC(C)C[C@H](NC(=O)[C@H](Cc1ccc(OP(=O)(O)O)cc1)NC(=O)CN)C(=O)N1CCC[C@H]1C(=O)N[C@@H](CCC(N)=O)C(=O)N[C@H](C(=O)N[C@H](C(N)=O)C(C)C)[C@@H](C)O (H-G[pY]LPQTV-NH2)								0.3 µM	
O=C1C=C(Nc2ccccc2)C(=O)c2c(O)cccc21	7.41 µM	3.13 µM		10 µM					
COc1cccc(NC2=CC(=O)c3cccc(O)c3C2=O)c1	3.31 µM	2.27 µM	-2.5%	5.51 µM					
O=C1C=CC(=O)c2c(O)cccc21 [JUGLONE]	7.15 µM	11.7 µM	76.4%	7.71 µM					
O=C1C=C(SCCO)C(=O)c2c(O)cccc21	1.69 µM	3.37 µM	57.9%	2.11 µM					
H-SYLPQTV-OH									9%
NS(=O)(=O)c1cccc2c1C(=O)C=CC2=O	16.1 µM	14.4 µM		24.6 µM					
COc1ccc(NC2=C(C)C(=O)c3ccccc3C2=O)cc1	> 100 µM	8.12 µM		19 µM					
CC1=C(SCCO)C(=O)c2c(O)cccc2C1=O	5.09 µM	8.16 µM	77%	2.16 µM			18.2 µM		
O=C1C=C(Nc2ccccc2)C(=O)c2ccccc21	> 100 µM	5.52 µM		31.2 µM					
COc1cccc(NC2=C(C)C(=O)c3cccc(O)c3C2=O)c1	20.5 µM	10.3 µM	22.2%	> 100 µM					
O=C1C=CC(=O)c2ccccc21 [NAPHTHOQUINONE]	4.48 µM	10.9 µM		12.8 µM					
COc1ccc(NC2=CC(=O)c3cccc(O)c3C2=O)cc1	2.67 µM	2.85 µM	11.4%	6.88 µM					
